We go through eleven molecules from ChEMBL document CHEMBL1127562, “N-substituted spirosuccinimide, spiropyridazine, spiroazetidine, and acetic acid aldose reductase inhibitors derived from isoquinoline-1,3-diones. 2” (J Med Chem, 1994).

Several values for one entry are separate records, joined by “and”; a condition that tells them apart may be missing. Equal entries are not always repeated. Activity calls are given as the source filed them. The calls are words filed in the database; no cut-off is given here.

Assay [1] relates to Rattus norvegicus. In words: Tested for in vivo inhibition of galactitol accumulation in the lens of galactose-fed rats at the dose of 25 (mg/kg/day). The assay is classed as functional, Lens of camera-type eye.
The subject of assay [2] is Rattus norvegicus. In words: Tested for in vivo inhibition of galactitol accumulation in the sciatic nerve of galactose-fed rats at the dose of 25 (mg/kg/day). The assay is classed as functional. In a few lines: (§1)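 Rats were given a 20% galactose diet for 4 days, with the test compound administered in the diet. Sciatic nerve galactitol accumulation was measured, and activity is given as % inhibition at the stated daily dose (mg/kg/day). Values are mean ± SEM, n = 6 animals; p < 0.01 unless indicated. NS means no significant inhibition of polyol accumulation.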

In assay [3] the target is Aldo-keto reductase family 1 member B1 (Bos taurus) (UniProt P16116). In words: Inhibition of aldose reductase activity in partially purified bovine lens preparation at 10e-5 M. In a few lines:
(§2)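 Partially purified bovine lens aldose reductase. Reduction of DL-glyceraldehyde substrate followed spectrophotometrically. Activity expressed as average inhibition at the tested concentrations, 1×10^-5, 1×10^-6, 1×10^-7 and 4×10^-6 M as printed; IC50 in M where given.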

The test system of assay [4] is Rattus norvegicus. In words: Tested for in vivo inhibition of galactitol accumulation in the lens of galactose-fed rats at the dose of 86.1 (mg/kg/day). The assay is classed as functional, Lens of camera-type eye. In a few lines: (§3)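 Galactosemic rats were fed 20% galactose for 4 days, with the compound mixed into the diet. […] galactitol accumulation was measured, and activity is given as % inhibition at the stated daily dose (mg/kg/day). Values are mean ± SEM of six animals; p < 0.01 unless indicated. NS means no significant inhibition of polyol accumulation.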

Assay [5] has as its system Rattus norvegicus. In words: Tested for in vivo inhibition of galactitol accumulation in the lens of galactose-fed rats at the dose of 24.4 (mg/kg/day); NS=Not significant. It is filed as functional, organism-based. Particulars: Lens of camera-type eye.
Assay [6] relates to Rattus norvegicus. In words: Tested for in vivo inhibition of galactitol accumulation in the sciatic nerve of galactose-fed rats at the dose of 24.4 (mg/kg/day). It is filed as functional. In a few lines: as §1
Assay [7] deals with Rattus norvegicus. In words: Tested for in vivo inhibition of galactitol accumulation in the lens of galactose-fed rats at the dose of 10.5 (mg/kg/day); NS=Not significant. Particulars: Lens of camera-type eye. It is filed as functional, organism-based.
Assay [8] has as its system Rattus norvegicus. In words: Tested for in vivo inhibition of galactitol accumulation in the sciatic nerve of galactose-fed rats at the dose of 49 (mg/kg/day). The assay is classed as functional. In a few lines:
(§4)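 Rats fed a 20% galactose diet for 4 days, with test compound given in the diet at the stated daily dose (mg/kg/day). Read-out is inhibition of galactitol (polyol) accumulation in sciatic nerve. Values are % inhibition, mean ± SEM of six animals; p < 0.01 unless marked (some p < 0.05). NS = no significant inhibition of polyol accumulation. Tolrestat was the reference standard.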

Assay [9] deals with Rattus norvegicus. In words: Tested for in vivo inhibition of galactitol accumulation in the lens of galactose-fed rats at the dose of 49 (mg/kg/day). The assay is classed as functional, Lens of camera-type eye.
The subject of assay [10] is Rattus norvegicus. In words: Tested for in vivo inhibition of galactitol accumulation in the lens of galactose-fed rats at the dose of 56.1 (mg/kg/day). The assay is classed as functional, Lens of camera-type eye. In short, it runs like this:
as §3

The test system of assay [11] is Rattus norvegicus. In words: Tested for in vivo inhibition of galactitol accumulation in the sciatic nerve of galactose-fed rats at the dose of 56.1 (mg/kg/day). The assay is classed as functional. In a few lines:
as §4

Assay [12] deals with Rattus norvegicus. In words: Tested for in vivo inhibition of galactitol accumulation in the sciatic nerve of galactose-fed rats at the dose of 93.6 (mg/kg/day). The assay is classed as functional. In a few lines:
as §4

In assay [13] the test system is Rattus norvegicus. In words: Tested for in vivo inhibition of galactitol accumulation in the lens of galactose-fed rats at the dose of 93.6 (mg/kg/day); NS=Not significant. The assay is classed as functional, organism-based. Particulars: Lens of camera-type eye. In a few lines: as §3
Assay [14] relates to Rattus norvegicus. In words: Tested for in vivo inhibition of galactitol accumulation in the sciatic nerve of galactose-fed rats at the dose of 49.3 (mg/kg/day). The assay is classed as functional. In a few lines: as §4
For assay [15], the system named is Rattus norvegicus. In words: Tested for in vivo inhibition of galactitol accumulation in the lens of galactose-fed rats at the dose of 49.3 (mg/kg/day); NS=Not significant. The assay is classed as functional, organism-based. As to conditions: Lens of camera-type eye.
The subject of assay [16] is Rattus norvegicus. In words: Tested for in vivo inhibition of galactitol accumulation in the sciatic nerve of galactose-fed rats at the dose of 9.8 (mg/kg/day). The assay is classed as functional. In short, it runs like this:
as §4

In assay [17] the test system is Rattus norvegicus. In words: Tested for in vivo inhibition of galactitol accumulation in the lens of galactose-fed rats. It is filed as functional, organism-based. As to conditions: Lens of camera-type eye.
The test system of assay [18] is Rattus norvegicus. In words: Tested for in vivo inhibition of galactitol accumulation in the sciatic nerve of galactose-fed rats. The assay is classed as functional, organism-based.
Assay [19] deals with Aldo-keto reductase family 1 member B1 (Bos taurus, UniProt P16116). In words: Compound was tested in vitro for inhibition of aldose reductase activity in partially purified bovine lens preparation. In short, it runs like this: as §2
The subject of assay [20] is Rattus norvegicus. In words: Tested for in vivo inhibition of galactitol accumulation in the lens of galactose-fed rats at the dose of 24.5 (mg/kg/day); NS=Not significant. Particulars: Lens of camera-type eye. It is filed as functional, organism-based.
Assay [21] relates to Rattus norvegicus. In words: Tested for in vivo inhibition of galactitol accumulation in the sciatic nerve of galactose-fed rats at the dose of 24.5 (mg/kg/day). It is filed as functional. In a few lines:
as §1

In assay [22] the test system is Rattus norvegicus. In words: Tested for in vivo inhibition of galactitol accumulation in the sciatic nerve of galactose-fed rats at the dose of 0.5 (mg/kg/day). The assay is classed as functional. In a few lines:
as §1

Assay [23] concerns Rattus norvegicus. In words: Tested for in vivo inhibition of galactitol accumulation in the sciatic nerve of galactose-fed rats at the dose of 0.9 (mg/kg/day). It is filed as functional. In a few lines:
as §1

For assay [24], the system named is Rattus norvegicus. In words: Tested for in vivo inhibition of galactitol accumulation in the sciatic nerve of galactose-fed rats at the dose of 10.8 (mg/kg/day). It is filed as functional. In short, it runs like this:
as §1

Assay [25] has as its system Rattus norvegicus. In words: Tested for in vivo inhibition of galactitol accumulation in the lens of galactose-fed rats at the dose of 0.9 (mg/kg/day); NS=Not significant. It is filed as functional, organism-based. As to conditions: Lens of camera-type eye.
Assay [26] concerns Rattus norvegicus. In words: Tested for in vivo inhibition of galactitol accumulation in the lens of galactose-fed rats at the dose of 10.8 (mg/kg/day). The assay is classed as functional, Lens of camera-type eye.
The subject of assay [27] is Rattus norvegicus. In words: Tested for in vivo inhibition of galactitol accumulation in the lens of galactose-fed rats at the dose of 50.9 (mg/kg/day). It is filed as functional, Lens of camera-type eye.
Assay [28] has as its system Rattus norvegicus. In words: Tested for in vivo inhibition of galactitol accumulation in the sciatic nerve of galactose-fed rats at the dose of 50.9 (mg/kg/day). The assay is classed as functional. In a few lines:
as §4

One may read the Inhibition as the relative decrease from the control value, in per cent. Low readings indicate a weak effect, high ones a strong effect. In general, inhibition refers to how much of the control response was suppressed. What is called ED50 is the dose at which the effect has come halfway, by size or by number of responders. A word on the IC50: it is the point on the concentration scale where inhibition reaches its midpoint. High values mean lower potency, low ones higher potency.

Take `COC(=O)NC(=O)CC1C(=O)N(C)C(=O)c2ccc(Cl)cc21` (stereo unspecified): the Inhibition in the assay on Rattus norvegicus [1] is 24%; in the assay on Rattus norvegicus [2] it was 53%; in the assay on Rattus norvegicus [4], 54% and 81%. The same molecule came in with an inhibition in assay [3] of 65%.
As for `COC(=O)NC(=O)CC1C(=O)N(C)C(=O)c2ccc(Br)cc21` (stereo unspecified), the inhibition entry in the assay with Rattus norvegicus [5] was “inactive”. In the assay with Rattus norvegicus [6], this molecule gave an Inhibition of 68%. In [3], the inhibition turned out to be 82%.
Turning to `CN1C(=O)c2ccc(Cl)cc2C2(CC(=O)N2)C1=O` (stereo unspecified), the inhibition entry in the assay with Rattus norvegicus [7] was “inactive”. The figures for the Inhibition in the assay on Rattus norvegicus [8] and in the assay with Rattus norvegicus [9] were 87% and 66%, respectively.
Regarding `NN1C(=O)CC2(C1=O)C(=O)N(Cc1ccc(Br)cc1F)C(=O)c1ccccc12` (stereo unspecified), the Inhibition with Rattus norvegicus [10] was determined as 82%; in the assay on Rattus norvegicus [11], 72%. Also, the inhibition entry in assay [3] was “inactive”.
Regarding `COC(=O)NC(=O)CC1C(=O)N(Cc2nc3cc(C(F)(F)F)ccc3s2)C(=O)c2ccc(F)cc21` (stereo unspecified), the Inhibition in the assay with Rattus norvegicus [12] is 59%; in the assay on Rattus norvegicus [14] it was 39%. In addition, the inhibition result in the assay with Rattus norvegicus [13] and in the assay on Rattus norvegicus [15] was “inactive” in each case. This molecule yielded an inhibition in [3] of 83%.
For `CN1C(=O)CC2(C1=O)C(=O)N(Cc1ccc(Cl)cc1)C(=O)c1ccccc12` (stereo unspecified), the Inhibition in the assay on Rattus norvegicus [16] came out at 35%. The inhibition result in assay [3] is “inactive”.
Consider `O=C1CC2(C(=O)N1)C(=O)N(Cc1ccc(Br)cc1F)C(=O)c1ccccc12` (stereo unspecified), for which, in the assay on Rattus norvegicus [17], the EC50 is 10 mg/kg/day. The ED50 with Rattus norvegicus [18] is 0.3 mg/kg/day. In assay [19], this molecule yielded a 50% inhibitory concentration (IC50) of 23 nM.
`CCOC(=O)NC(=O)CC1C(=O)N(C)C(=O)c2ccc(Cl)cc21` (stereo unspecified): the inhibition result (with Rattus norvegicus [20]; in [3]) was “inactive” throughout. The same molecule displayed an Inhibition with Rattus norvegicus [21] of 21%.
For `CCN1C(=O)CC2(C1=O)C(=O)N(Cc1ccc(Br)cc1F)C(=O)c1ccccc12` (stereo unspecified), the Inhibition with Rattus norvegicus [22] came to 37%; with Rattus norvegicus [23], 65%. In addition, the inhibition entry in assay [3] is “inactive”.
In the case of `CC(C)=NN1C(=O)CC2(C(=O)N(Cc3ccc(Br)cc3F)C(=O)c3ccccc32)C1=O` (stereo unspecified), the Inhibition came to 82% with Rattus norvegicus [24] and 30% in the assay with Rattus norvegicus [26]. The inhibition result (with Rattus norvegicus [25]; in assay [3]) was “inactive” each time.
On to `CCC(CC)=NN1C(=O)CC2(C(=O)N(Cc3ccc(Br)cc3F)C(=O)c3ccccc32)C1=O` (stereo unspecified), for which the Inhibition is 71% with Rattus norvegicus [27] and 98% in the assay on Rattus norvegicus [28]. Moreover, the inhibition result in assay [3] is “inactive”.
